Screens as filed in PubChem.
A selection: hits, their analogues and other compounds. The true share with any hit is near 4.9%.
NPY1 pot ag: NPY-Y1 receptor potentiators or agonists, primary screen, cell-based; NPY-Y1 expressing cells, potentiator/agonist activation; 220,000 compounds, 0.37% hits; activation, % at 3.6 µM; Neuropeptide Y receptor type 1 (Homo sapiens), P25929; AID 1304, 2008; in the data active means activation above about 33%, passing the limit was not always enough;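 further: cells stimulated with NPY at EC10 then isoproterenol at EC100; 0% = low agonist plus stimulus and 100% = saturating agonist plus stimulus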
Target sequence (P25929 whole entry, looked up): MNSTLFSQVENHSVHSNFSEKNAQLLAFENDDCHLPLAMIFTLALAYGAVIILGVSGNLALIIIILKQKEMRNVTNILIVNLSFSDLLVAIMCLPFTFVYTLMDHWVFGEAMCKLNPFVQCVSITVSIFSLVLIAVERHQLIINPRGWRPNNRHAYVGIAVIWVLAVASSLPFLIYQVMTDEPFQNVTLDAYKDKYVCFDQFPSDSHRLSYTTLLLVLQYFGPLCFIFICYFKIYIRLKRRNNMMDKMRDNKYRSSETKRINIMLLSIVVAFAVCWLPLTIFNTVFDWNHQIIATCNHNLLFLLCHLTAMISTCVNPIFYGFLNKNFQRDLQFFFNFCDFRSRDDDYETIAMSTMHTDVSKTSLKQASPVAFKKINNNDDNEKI
RAM network inh: inhibitors of the yeast RAM network, primary screen, dse1pr::URA3 reporter, 5-FOA selection | S. cerevisiae dse1pr::URA3 reporter, 5-FOA growth OD615, 2 d; analog-sensitive cbk1-as2 kinase mutant strain | inhibition, % at 50 µM | 190,000 compounds, 1.8% hits;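 active means inhibition above a set limit, 3 SD over mean compound inhibition, cut at about 8.4% in these data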;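 further: 0% = DMSO-only wells with no growth and 100% = 10 µM 1-NA-PP1 full growth; inhibition rescues growth on 5-FOA so higher OD means more RAM inhibition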
WT yeast gro inh: growth inhibition of WT strain, primary screen, mitochondrial fusion inhibitor project, WT and mutant strains, chemical genetic; mitochondrial fusion phenotypic screen; inhibition, % at 10 µM; 190,000 compounds, 2.1% hits; AID 1362, 2008; in the data active means inhibition above about 58%; tested in S. cerevisiae
NPY-Y1 antag: NPY-Y1 receptor antagonists, primary screen, cell-based; HEK293-CNG Y1 cells, membrane potential fluorescence; NPY at EC95, then isoproterenol; inhibition, % at 3.6 µM; 200,000 compounds, 1% hits;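 active means inhibition above the campaign mean inhibition of all tested compounds plus 3 SD, cut at about 20% in these data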;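 further: 0% = DMSO wells given NPY plus isoproterenol and 100% = isoproterenol alone without NPY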
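Material: HEK293 cells with Y1 receptor plus CNG channel; times: compound incubation 1 h at room temperature, readout 45 min post-stimulation; signal: fluorescence, membrane potential probe; read-out basis: fluorescence ratio normalized to % inhibition between controls; benchmarks: full-block control isoproterenol-only wells, zero-block control NPY plus isoproterenol wells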
NPY-Y2 PAM-ag: NPY-Y2 potentiators or agonists, primary screen, cell-based; cells expressing NPY-Y2, potentiator/agonist read-out; 220,000 compounds, 0.45% hits; AID 1359, 2008; activation, % at 3.6 µM; in the data active means activation above about 27%;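 further: cells stimulated with NPY near EC25 plus isoproterenol at EC100; 0% = vehicle plus submaximal agonist and 100% = vehicle plus saturating agonist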
NPY Y2 blocker: NPY-Y2 receptor antagonists, primary screen, cell-based; NPY-Y2 expressing cells, antagonist mode; 140,000 compounds, 0.99% hits; inhibition, % at 2.7 µM; Neuropeptide Y receptor type 2 (Homo sapiens), P49146; in the data active means inhibition above about 17%;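 further: 0% = vehicle with agonist challenge and 100% = reference antagonist with challenge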
The depositor's hits bear a star; nt = no result given.

SMILES	NPY1 pot ag	RAM network inh	WT yeast gro inh	NPY-Y1 antag	NPY-Y2 PAM-ag	NPY Y2 blocker
O=C(CCCOc1ccc(Cl)cc1Cl)Nc1ncccn1	6	nt	nt	nt	10	nt
Cc1cccc(C(=O)NCCc2nnc(SCC(=O)Nc3nc(C)cs3)n2C)c1	8	1	-4	-5	-2	1
O=C(COc1ccc(Oc2ccccc2)cc1)NCc1cn2ccccc2n1	-12	1	-10	11	-8	nt
CCc1ccc(-c2cn(C3CCCCC3)c(=S)[nH]2)cc1	4	2	68*	7	2	nt
CCOC(=O)c1cc(CC)sc1NC(=O)C(c1ccccc1)c1ccccc1	-6	9.3*	15	4	7	-4
CCc1nnc(NS(=O)(=O)c2ccc(N=Cc3c(C)[nH]n(-c4ccc(C)c(C)c4)c3=O)cc2)s1	1	4	63*	1	-7	7
O=C(Nc1ccccc1N1CCCCC1)c1cccc([N+](=O)[O-])c1	-18	3	78*	3	-6	nt
CC/C(=N/Nc1cccc(Cl)c1)c1cnnc(SC)n1	3	9.0*	0	0	8	5
Cc1ccc2nc3c(cc(C(=O)NCc4ccco4)c(=N)n3Cc3ccco3)c(=O)n2c1	14	1	5	-3	9	nt
CC(C)C(c1nnnn1C(C)(C)C)N1CCC(Cc2ccccc2)CC1 (configuration not stated)	-40	0	73*	-7	-5	5
O=C(Nc1cnn(Cc2ccc(F)cc2)c1)c1cc2nc(-c3ccco3)cc(C(F)(F)F)n2n1	7	9.5*	-4	2	0	0
Cc1c(C(=O)OC2CCC(C)CC2)[nH]c2c1C(=O)CCC2 (configuration not stated)	8	6	16	-5	5	1
Oc1nc(Nc2ccc(F)cc2)sc1/C=C1\C=Nc2ccccc21	-3	nt	nt	nt	-18	nt
COc1ccc(OC)c(-c2cc(C(=O)NCc3cccs3)no2)c1	-4	4	3	0	-3	6
CCCNC(=O)Cn1c(=O)/c(=C\c2ccc(-c3ccc([N+](=O)[O-])cc3)o2)s/c1=C\C(=O)C(C)(C)C	0	9.7*	8	-3	-5	-3
COc1cc(N2C(=O)NC3CC2(C)Oc2ccccc23)cc(OC)c1OC (configuration not stated)	6	1	19	-5	-6	3
CN(C)c1ccc(C(=O)c2ccc(N(C)C)c3ccccc23)cc1	-30	1	61*	9	-20	15
Cc1cccc(C(CC(=O)N2CCCC2)c2ccccc2)c1O (configuration not stated)	3	2	-7	-3	2	-1
CN(C)CCCN(C(=O)c1sc2ccccc2c1Cl)c1nc2ccc(F)cc2s1	-19	-1	64*	8	-7	10
Cn1cc(/C=C(\C(=O)O)C(C(=O)O)=C2CCCCC2)c2ccccc21	5	-1	-4	-2	17	nt
Cn1c(/C=C(\C#N)C(N)=S)ccc1-c1ccc(Br)cc1	6	9.6*	8	-9	2	nt
O=C(NC(C(=O)O)c1ccccc1)c1ccccc1 (configuration not stated)	-10	0	3	3	-12	2
O=C1/C(=C/c2ccco2)CCc2ccccc21	-14	0	4	13	-4	-1
O=C(NCCOc1ccc(F)cc1)c1ccccc1SCc1ccccc1	-24	9.5*	43	-2	2	8
COc1ccc(/C=C/C(=O)NC(C)CCc2ccccc2)cc1OC (configuration not stated)	17	0	-7	8	7	nt
SMILES	NPY1 pot ag	RAM network inh	WT yeast gro inh	NPY-Y1 antag	NPY-Y2 PAM-ag	NPY Y2 blocker
CN1CCS/C1=C/C=C1/SC(=S)N(Cc2ccccc2)C1=O	-8	9.6*	-11	3	5	3
CN(C)CCCN(C(=O)/C=C/c1cccs1)c1nc2ccc(F)cc2s1	-9	2	86*	9	10	nt
C=C(C)c1cccc(C(C)(C)NC(=O)N(Cc2ccccc2)Cc2ccco2)c1	-5	8	14	14	-9	28*
CCN(CC)S(=O)(=O)c1ccc(N2CCCC2)c(NS(=O)(=O)c2ccccc2)c1	10	4	-14	8	10	3
Oc1ccc(C[C@@H]2CNC(=S)N2CCCCC2CCCCC2)cc1	9	4	91*	1	7	nt
Cc1ccc2nc(N(CCCN(C)C)C(=O)c3cc4ccccc4oc3=O)sc2c1	-3	0	7	4	6	5
O=C(C(Cc1ccccc1)n1cccc1)N1CCN(c2ccccc2)CC1 (configuration not stated)	0	2	11	6	-8	7
O=c1cc(/C=C/c2ccccc2)oc2c1ccc1ccccc12	0	2	81*	4	3	9
O=C(Nc1cccc(-c2nc3cc(Cl)ccc3o2)c1)C1CCCO1 (configuration not stated)	-22	0	24	6	-18	8
Cc1ccc(O)c(-c2cc(C(F)(F)C(F)F)nc(-c3ccccc3)n2)c1	-16	9.6*	11	-8	-4	1
N#Cc1sc2nc(N3CCCCC3)c3c(c2c1N)CCCC3	-22	3	73*	-2	-14	1
Cc1ccccc1NC(=O)c1ccccc1NC(=O)Cc1cccc2ccccc12	24	3	21	3	2	0
C=C(C)CNC(=S)N=Nc1c(O)[nH]c2ccc([N+](=O)[O-])cc12	16	1	5	-5	12	nt
Cc1cc(NC(=O)C2CCCN(S(=O)(=O)c3cnc[nH]3)C2)ccc1Br (configuration not stated)	-1	2	7	7	-5	0
c1ccc(-c2nc(N3CCN(c4ccccc4)CC3)nc(-n3ccnc3)n2)cc1	-35	-1	68*	13	-8	3
COC(=O)C1C(=O)NCC1c1ccccc1 (configuration not stated)	-11	4	94*	4	0	0
CCOc1ccc(C(=O)NC(=S)Nc2cccc(NC(=O)c3ccco3)c2)cc1[N+](=O)[O-]	-17	8.8*	-8	0	2	1
